Assay outcomes as filed in PubChem.
PolyA inh: polyadenylation inhibitors in yeast reporter cells, primary screen, luminescence, S. cerevisiae; 0.02% of 300,000 active; activity score, % at 12 µM; S. cerevisiae SKY197-pL101 polyadenylation reporter, beta-gal luminescence; efflux-impaired pdr1/pdr3 knockout yeast; score 100 = 6 SD above DMSO;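 active = lowest replicate activity score at least 50, where 100 means six control SD above control mean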;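 also: yeast exposed to compound for 9 h at 30 °C; higher score means more reporter readthrough which indicates perturbed polyadenylation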
proCasp3 act: activators of human procaspase-3 D3A mutant, primary screen, biochemical, absorbance, PC-3 D3A mutant, single concentration | Caspase-3 (Homo sapiens), P42574 | recombinant procaspase-3 D3A, Ac-DEVD-pNA absorbance 405 nm | activation, % at 8.5 µM | 0.11% of 330,000 active | AID 463141, 2010;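 active = activation above the mean of all tested compounds plus 3 SD, cut at about 21% in these data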;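 also: 0% = DMSO alone and 100% = DMSO wells spiked with extra 5 µM PC-3 D3A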
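Technique: 405 nm absorbance of p-nitroaniline, reads at 0 and 120 min; Test system: Procaspase-3 D3A mutant; Incubation: 1 h enzyme-compound preincubation, then 2 h substrate reaction, 25 °C; Repeats: singlicate, each compound tested once; Benchmarks: low control DMSO wells, high control DMSO plus 5 µM PC-3 D3A.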
VIM-2 inh: VIM-2 metallo-beta-lactamase inhibitors, primary screen, biochemical, epi-absorbance readout, Pseudomonas aeruginosa enzyme. 0.89% of 290,000 active. inhibition, % at 5.6 µM. purified VIM-2, nitrocefin hydrolysis, epi-absorbance fluorescence;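 active = inhibition above the mean of all tested compounds plus 3 SD, cutoff set per screening run, cut at about 7.5% in these data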;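 also: red hydrolysis product quenches plate fluorescence so inhibitors raise well fluorescence; 0% = enzyme with DMSO and 100% = DMSO without enzyme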
Neddyl block: inhibitors of cullin neddylation, primary screen, biochemical, TR-FRET, uHTS, NAE and Ubc12; NEDD8-conjugating enzyme Ubc12 (Homo sapiens) + NEDD8-activating enzyme E1 regulatory …; calls only at 25 µM; 0.58% of 360,000 active; AID 651699, 2012; in the data active = inhibition above about 36%
proCasp7 act: procaspase-7 activators, primary screen, counter-screen for procaspase-3 activator project, biochemical, absorbance, HTS, human. Caspase-7 (Homo sapiens), P55210. activation, % at 8.5 µM. 0.093% of 330,000 active. recombinant procaspase-7, Ac-DEVD-pNA absorbance 405 nm; D23A/D198A/D206A triple mutant, cannot self-cleave; scale: DMSO 0, 5 µM enzyme 100. AID 463210, 2010;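 active = percent activation above the screen-wide mean plus 3 SD, cut at about 25% in these data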
Target sequence (P55210 whole entry D23A/D198A/D206A): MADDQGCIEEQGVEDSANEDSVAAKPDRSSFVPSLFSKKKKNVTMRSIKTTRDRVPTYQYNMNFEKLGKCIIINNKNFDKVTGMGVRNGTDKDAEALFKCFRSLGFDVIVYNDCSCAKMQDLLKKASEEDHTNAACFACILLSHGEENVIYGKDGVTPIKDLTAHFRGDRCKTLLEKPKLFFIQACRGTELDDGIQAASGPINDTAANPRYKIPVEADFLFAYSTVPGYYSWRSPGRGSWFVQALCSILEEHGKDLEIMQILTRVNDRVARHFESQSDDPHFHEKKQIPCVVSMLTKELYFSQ
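Material: Procaspase-7 triple mutant (PC-7 D3A) | Quantity: 2 µM procaspase-7 mutant as dispensed | Reagent: DEVD-pNA substrate | Times: 1 h preincubation, 2 h reaction | Technique: 405 nm absorbance of p-nitroaniline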
IMP-1 inh-1: IMP-1 metallo-beta-lactamase inhibitors, primary screen, biochemical, epi-absorbance readout, Pseudomonas aeruginosa enzyme | metallo-beta-lactamase IMP-1 (Pseudomonas aeruginosa) | AID 1556, 2009 | inhibition, % at 5.6 µM | purified IMP-1, nitrocefin hydrolysis, epi-absorbance fluorescence | 0.45% of 290,000 active;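 active = inhibition above the mean plus 3 SD of all compounds in the same screening run, cut at about 4.5% in these data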;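 also: 0% = IMP-1 with DMSO and 100% = DMSO wells lacking enzyme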
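assay system = purified recombinant IMP-1 metallo-beta-lactamase enzyme | schedule = 15 min preincubation plus 25 min reaction at 25 °C | signal = Epi-absorbance fluorescence, 480 nm excitation, 530 nm emission | read-out basis = percent inhibition from optical density relative to buffer-blank wells | controls = IMP-1 with DMSO as 0%, enzyme-free DMSO as 100%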
IMP-1 inh-2: IMP-1 metallo-beta-lactamase inhibitors, confirmation, selectivity assay for selective VIM-2 inhibitor project, biochemical, epi-absorbance readout, triplicate. shares compounds with VIM-2 inh. purified IMP-1, nitrocefin hydrolysis, epi-absorbance fluorescence. inhibition, % at 5.6 µM. 1,300 tested, under 10 active; call rule not given here;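 also: 0% = enzyme with vehicle and 100% = vehicle without enzyme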
VIM-2 FRET inh: VIM-2 inhibitors in FRET format, confirmation, artefact control for selective VIM-2 inhibitor project, biochemical, epi-absorbance artifact exclusion; shares compounds with VIM-2 inh; purified VIM-2, CCF2 FRET substrate hydrolysis; inhibition, % at 5.6 µM; 23% of 1,300 active; AID 1857, 2009;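 active = inhibition above the mean of all tested compounds plus 3 SD, cut at about 19% in these data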;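 also: 0% = VIM-2 plus DMSO and 100% = no enzyme wells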
TEM-1 counter: TEM-1 serine beta-lactamase inhibitors, counter-screen for VIM-2 inhibitor project, biochemical, epi-absorbance, HTS; shares compounds with VIM-2 inh; Purified TEM-1, nitrocefin hydrolysis, epi-absorbance fluorescence; inhibition, % at 5.6 µM; 3% of 1,300 active; AID 1866, 2009;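 active = inhibition above that campaign's mean inhibition plus 3 SD, cut at about 0.46% in these data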;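 also: 0% = TEM-1 with DMSO and 100% = TEM-1 with 100 µM potassium clavulanate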
Target sequence (P62593 whole entry, looked up): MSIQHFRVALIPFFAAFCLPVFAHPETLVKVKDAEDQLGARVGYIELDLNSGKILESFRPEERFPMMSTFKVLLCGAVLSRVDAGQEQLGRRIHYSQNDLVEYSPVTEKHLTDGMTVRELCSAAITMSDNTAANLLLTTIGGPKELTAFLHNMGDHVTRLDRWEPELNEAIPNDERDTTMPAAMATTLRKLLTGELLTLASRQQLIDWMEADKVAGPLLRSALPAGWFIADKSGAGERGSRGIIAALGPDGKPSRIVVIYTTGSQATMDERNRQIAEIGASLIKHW
VIM-2 inh conf: VIM-2 metallo-beta-lactamase inhibitors, confirmation, biochemical, epi-absorbance, hits shared with IMP-1 screen. shares compounds with VIM-2 inh. purified VIM-2, nitrocefin hydrolysis. inhibition, % at 5.6 µM. 96% of 1,300 active. AID 2187, 2009;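 active = inhibition of the VIM-2 beta-lactamase enzyme above about 11% from the earlier first-round screen, limit read from the data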;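 also: 0% = VIM-2 with DMSO and 100% = buffer wells without enzyme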
* marks the source's active call; other numbers are inactive results; i = inactive; . = no result given. Only some compounds are listed: those with a hit (about 1.7% of all), similar ones and a draw of the others.

SMILES | PolyA inh | proCasp3 act | VIM-2 inh | Neddyl block | proCasp7 act | IMP-1 inh-1 | IMP-1 inh-2 | VIM-2 FRET inh | TEM-1 counter | VIM-2 inh conf
CCOC(=O)c1sc(NC(=O)CCN2CCN(CC)CC2)c(C(=O)OCC)c1C | -0.5 | 8.9 | 13.7* | i | 10.1 | 0.1 | -3.6 | 0.4 | -4.6 | 26.6*
O=C(NC(CO)(CO)CO)c1coc(=O)c(Br)c1 | 4.1 | -1.6 | -0.2 | i | 9.7 | -1.6 | . | . | . | .
O=c1cc(-c2ccccc2)nc2cc(-c3ccc(Br)cc3)[nH]n12 | 0.9 | -1.4 | -1.6 | i | -4.6 | 0.2 | . | . | . | .
Cc1ccc(NC(=O)c2ccco2)c(NC(=O)c2ccccc2C)c1 | -13.1 | 2.3 | -1.4 | i | 4.0 | -2.2 | . | . | . | .
CCc1nc(NCCCn2ccnc2)c2oc3ccccc3c2n1 | 1.4 | -4.3 | 67.0* | i | -5.7 | -1.1 | -2.3 | -3.8 | -6.6 | 78.7*
COc1cc(CCNc2ccc3nnc(-c4ccccc4)n3n2)cc(OC)c1OC | 0.4 | 3.5 | 18.6* | i | 10.8 | -2.5 | -1.9 | 0.5 | -0.7 | 21.9*
O=C(COc1ccccc1Cl)NC(=S)Nc1ccccc1N1CCCC1 | 2.7 | -1.3 | 18.2* | i | 2.3 | -1.2 | -2.3 | 20.0* | -6.5 | 5.2
c1cncc(Nc2nc(-c3cccnc3)cs2)c1 | 2.9 | 3.1 | 12.2* | i | -3.8 | -2.6 | -3.1 | -7.7 | -6.7 | 41.2*
c1cncc(Nc2nc(-c3ccncc3)cs2)c1 | 1.7 | -9.6 | 16.0* | i | -4.0 | -0.7 | -2.1 | -3.9 | -5.3 | 38.2*
Oc1ccc(C2=Nn3c(nnc3-c3ccco3)SC2)cc1O | -1.5 | -7.4 | 16.3* | i | -13.9 | -1.7 | -3.8 | -2.5 | -9.3 | 27.9*
CCN1CCN(C(c2cccs2)C(C)NC(=O)c2ccccc2OC)CC1 (stereo unspecified) | 10.0 | 2.8 | 0.1 | i | 7.7 | -1.9 | . | . | . | .
O=C(CSc1nc2c(sc3ccccc32)c(=O)n1CCCN1CCCC1)NCc1ccco1 | -11.8 | -7.4 | 2.1 | i | -2.8 | -3.5 | . | . | . | .
Cc1cc(C)n2nc(N)nc2n1 | . | . | . | i | . | . | . | . | . | .
CCOc1ccc2nc(NC(=O)c3ccco3)sc2c1 | -1.8 | -7.9 | 1.1 | . | 6.5 | 0.9 | . | . | . | .
COc1ccc(OC)c(/C=C/C(=O)OCC(=O)Nc2ccc(Cl)c(S(=O)(=O)N(C)C)c2)c1 | 1.5 | 10.4 | -2.8 | . | 15.8 | -3.2 | . | . | . | .
CCOC(=O)c1cnc2c(ccc3ccccc32)c1NCCCN(C)C | -4.6 | 2.5 | 25.3* | i | -3.3 | 1.3 | 0.6 | 10.8 | -6.3 | 34.9*
